Our source for the IC50 and inhibition values is ChEMBL document CHEMBL4152221, “Synthesis and structure-activity relationship of furoquinolinediones as inhibitors of Tyrosyl-DNA phosphodiesterase 2 (TDP2)” (Eur J Med Chem, 2018).

The target of test [1] is T1, Tyrosyl-DNA phosphodiesterase 2 (Homo sapiens, UniProt O95551).
T1 sequence (O95551 whole entry): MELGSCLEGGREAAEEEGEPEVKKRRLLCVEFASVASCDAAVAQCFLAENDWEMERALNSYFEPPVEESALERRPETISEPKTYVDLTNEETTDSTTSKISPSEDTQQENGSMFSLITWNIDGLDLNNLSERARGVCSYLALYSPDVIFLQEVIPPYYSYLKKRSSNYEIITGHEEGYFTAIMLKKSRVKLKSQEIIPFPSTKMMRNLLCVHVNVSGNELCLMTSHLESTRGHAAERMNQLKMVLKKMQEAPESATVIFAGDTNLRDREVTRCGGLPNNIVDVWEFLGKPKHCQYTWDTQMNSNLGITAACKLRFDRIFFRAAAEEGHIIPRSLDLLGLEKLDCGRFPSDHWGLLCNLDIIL
In words: Inhibition of human TDP2 expressed in TDP2 deficient chicken DT40 whole cell extracts using TY19 DNA as substrate after 15 mins by PAGE analysis. In outline:
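Extract from 1×10^7 TDP2-knockout DT40 cells complemented with human TDP2, lysed 15 min on ice, spun at 12000 g for 10 min, stored at -80 °C. TY19 substrate at 1 nM with 5 μg/mL extract, ±inhibitor, 15 min at room temperature in LMP2 buffer. Gel densitometry. IC50 is mean ± SD of ≥3 independent experiments.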

In test [2] the target is Tyrosyl-DNA phosphodiesterase 1 (Homo sapiens, UniProt Q9NUW8). In words: Inhibition of recombinant TDP1 (unknown origin) at 111 uM using 5'-[32P]-labeled N14Y as substrate after 15 mins by PAGE analysis. In outline: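 5'-32P-labeled N14Y (3'-phosphotyrosyl single-stranded oligo) at 1 nM with 10 pM recombinant TDP1, 15 min at room temperature. Three-fold dilutions up to 111 μM. Gels scanned and quantified by densitometry. Positive control: AM-8-3.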
Chain of Tyrosyl-DNA phosphodiesterase 1 (Q9NUW8 whole entry): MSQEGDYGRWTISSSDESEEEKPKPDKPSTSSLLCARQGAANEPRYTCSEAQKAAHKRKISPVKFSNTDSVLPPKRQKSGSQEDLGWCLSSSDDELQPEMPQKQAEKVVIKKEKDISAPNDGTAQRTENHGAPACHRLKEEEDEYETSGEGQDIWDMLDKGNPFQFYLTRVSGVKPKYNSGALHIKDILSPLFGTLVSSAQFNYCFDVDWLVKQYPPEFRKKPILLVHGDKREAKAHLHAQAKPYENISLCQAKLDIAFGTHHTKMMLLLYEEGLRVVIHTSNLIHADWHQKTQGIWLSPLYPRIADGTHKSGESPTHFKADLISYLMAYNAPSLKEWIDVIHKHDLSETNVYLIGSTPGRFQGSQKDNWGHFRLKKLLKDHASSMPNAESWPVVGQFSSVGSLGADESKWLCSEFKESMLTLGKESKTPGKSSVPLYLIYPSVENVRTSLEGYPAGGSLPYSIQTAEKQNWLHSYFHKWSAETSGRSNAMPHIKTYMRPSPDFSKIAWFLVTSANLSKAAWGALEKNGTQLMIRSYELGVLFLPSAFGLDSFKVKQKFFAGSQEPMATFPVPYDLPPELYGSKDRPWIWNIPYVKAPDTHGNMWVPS

In test [3] the target is T1, Tyrosyl-DNA phosphodiesterase 2. In words: Inhibition of recombinant human TDP2 using TY18 (alpha-[32P]-cordycepin-3'-labeled) as substrate after 15 mins by PAGE analysis. In outline:
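32P-cordycepin-3'-labeled TY18 substrate at 1 nM with 25 pM recombinant human TDP2, 15 min at room temperature. Buffer: 50 mM Tris-HCl pH 7.5, 80 mM KCl, 5 mM MgCl2, 0.1 mM EDTA, 1 mM DTT, 40 μg/mL BSA, 0.01% Tween 20. Six or eight three-fold dilutions up to 111 μM. Gel densitometry; IC50 is mean ± SD of ≥3 independent experiments. Positive control: SV-163.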

Molecules are shown by their SMILES. Active and inactive are the calls of the source. No rule for the calls is given here.

Take `Cc1oc2c(c1C(=O)OCCCCCO)C(=O)c1ncccc1C2=O`: the IC50 in test [1] was determined as 19 µM; in test [3], 45 µM. Further, the inhibition entry in test [2] was “inactive”.
The matching figures for `Cc1oc2c(c1C(=O)OCC(F)(F)F)C(=O)c1ncccc1C2=O`: 24 µM, 28 µM and “inactive”.
On to `CC(=O)c1c(C)oc2c1C(=O)c1ncccc1C2=O`, for which the half-inhibitory concentration (IC50) in test [1] came to 36 µM; in test [3], 35 µM. For the same compound, in test [2], the inhibition entry was “inactive”.
Turning to `Cc1oc2c(c1C(=O)Oc1cccc(-c3cn(CCC(=O)O)nn3)c1)C(=O)c1ncccc1C2=O` [listing 1 of 3 here], the results for the IC50 in test [1] and in test [3] were 28 µM and 50 µM, respectively.
Turning to `Cc1oc2c(c1C(=O)Oc1ccc(C(=O)c3ccccc3)cc1)C(=O)c1ncccc1C2=O`, the inhibition result in test [2] is “inactive”. Also, in test [3], the IC50 is > 111 µM.
As for `Cc1oc2c(c1C(=O)Oc1ccccc1C#N)C(=O)c1ncccc1C2=O`, the IC50 in test [1] and in test [3] was > 111 µM each time. In test [2], the inhibition result was “inactive”.
As to `Cc1oc2c(c1C(=O)OCCC[n+]1ccccc1)C(=O)c1ncccc1C2=O`, the half-inhibitory concentration (IC50) in test [1] is 24 µM; in test [3], 32 µM. In addition, the inhibition result in test [2] is “inactive”.
For `Cc1oc2c(c1C(=O)OC[C@H](O)CO)C(=O)c1ncccc1C2=O` the same measures were 15 µM, 50 µM and “inactive”.
The matching figures for `Cc1oc2c(c1C(=O)Oc1cccc(Cl)c1)C(=O)c1ncccc1C2=O`: 11 µM, 14 µM and “inactive”.
As to `Cc1oc2c(c1C(=O)Oc1ccc(OCCCN3CCOCC3)cc1)C(=O)c1ncccc1C2=O`, the inhibition result in test [2] was “inactive”. Also, the half-inhibitory concentration (IC50) in test [3] was 51 µM.
`Cc1oc2c(c1C(=O)Oc1ccccc1O)C(=O)c1cccnc1C2=O`: the figures for the IC50 in test [1] and in test [3] were 39 µM and 29 µM, respectively. Further, the inhibition result in test [2] is “inactive”.
For the compound `Cc1oc2c(c1C(=O)Nc1ccccc1)C(=O)c1ncccc1C2=O`, the inhibition result in test [2] is “inactive”. Moreover, the IC50 in test [3] is > 111 µM.
For the compound `COC(=O)[C@H](Cc1ccc(OC(=O)c2c(C)oc3c2C(=O)c2ncccc2C3=O)cc1)NC(C)=O`, the results for the IC50 in test [1] and in test [3] were 17 µM and 23 µM, respectively. Moreover, the inhibition entry in test [2] was “inactive”.
`CCOC(=O)c1n[nH]c2c1C(=O)c1cccnc1C2=O`: the inhibition result in test [2] is “inactive”. Besides, the IC50 in test [3] was > 111 µM.
The matching figures for `COP(=O)(OC)Oc1ccc(OC(=O)c2c(C)oc3c2C(=O)c2ncccc2C3=O)cc1`: “inactive” and 31 µM.
As to `Cc1oc2c(c1C(=O)OCC(O)CO)C(=O)c1ncccc1C2=O` (stereo not drawn), the values for the half-maximal inhibitory concentration (IC50) in test [1] and in test [3] were 11 µM and 20 µM, respectively. For the same compound, the inhibition result in test [2] is “inactive”.
Take `CCNC(=O)c1c(C)oc2c1C(=O)c1ncccc1C2=O`: the inhibition result in test [2] is “inactive”. Further, the IC50 in test [3] is > 111 µM.
Regarding `Cc1oc2c(c1C(=O)Oc1ccc(S(C)(=O)=O)cc1)C(=O)c1ncccc1C2=O`, the IC50 in test [1] was determined as 16 µM; in test [3], 14 µM. Besides, the inhibition result in test [2] is “inactive”.
The matching figures for `Cc1oc2c(c1C(=O)OCCCCO)C(=O)c1ncccc1C2=O`: 12 µM, 26 µM and “inactive”.
`C=CC(=O)Nc1ccc(OC(=O)c2c(C)oc3c2C(=O)c2ncccc2C3=O)cc1`: the inhibition entry in test [2] is “inactive”. Besides, the IC50 in test [3] amounted to 68 µM.
On to `Cc1oc2c(c1C(=O)Oc1ccc(Cl)cc1)C(=O)c1ncccc1C2=O`, for which the results for the IC50 in test [1] and in test [3] were 7.5 µM and 11 µM, respectively. Further, in test [2], the inhibition result is “inactive”.
As to `Cc1oc2c(c1C(=O)Oc1ccc(Br)cc1)C(=O)c1ncccc1C2=O`, the half-maximal inhibitory concentration (IC50) in test [1] was 12 µM; in test [3] it was 35 µM. Besides, the inhibition result in test [2] was “inactive”.
Regarding `CC(=O)N1CCN(c2ccc(OC(=O)c3c(C)oc4c3C(=O)c3ncccc3C4=O)cc2)CC1`, the IC50 stood at 34 µM in test [1] and 37 µM in test [3]. For the same compound, the inhibition result in test [2] is “inactive”.
Consider `Cc1oc2c(c1C(=O)Oc1ccc3ccccc3c1)C(=O)c1ncccc1C2=O`, for which the inhibition result in test [2] is “inactive”. The IC50 in test [3] was > 111 µM.
Turning to `Cc1oc2c(c1C(=O)Oc1cccc(N)c1)C(=O)c1ncccc1C2=O`, the IC50 in test [1] came to 12 µM; in test [3], 16 µM. In addition, the inhibition entry in test [2] is “inactive”.
For the compound `COC(=O)c1c(C)oc2c1C(=O)c1ncccc1C2=O`, the values for the IC50 in test [1] and in test [3] were 12 µM and 26 µM, respectively. Further, in test [2], the inhibition entry was “inactive”.
With `Cc1oc2c(c1-c1nc3ccccc3o1)C(=O)c1ncccc1C2=O`, in test [2], the inhibition result is “inactive”. Moreover, the IC50 in test [3] is > 111 µM.
As to `Cc1oc2c(c1C(=O)Oc1ccc(C#N)cc1)C(=O)c1ncccc1C2=O`, the IC50 in test [1] was found to be 13 µM; in test [3], 15 µM. The inhibition entry in test [2] was “inactive”.
On to `Cc1oc2c(c1C(=O)Nc1ccccc1O)C(=O)c1ncccc1C2=O`, for which, in test [2], the inhibition result is “inactive”. The IC50 in test [3] was > 111 µM.
With `COP(=O)(CCOC(=O)c1c(C)oc2c1C(=O)c1ncccc1C2=O)OC`, the IC50 in test [1] was determined as 17 µM; in test [3], 9 µM. In addition, in test [2], the inhibition result is “inactive”.
Consider `Cc1oc2c(c1C(=O)Oc1ccccc1Cl)C(=O)c1ncccc1C2=O`, for which the IC50 was 14 µM in test [1] and 10 µM in test [3]. Moreover, the inhibition result in test [2] was “inactive”.
`Cc1oc2c(c1C(=O)Oc1ccc3c(c1)OCO3)C(=O)c1ncccc1C2=O`: the half-maximal inhibitory concentration (IC50) in test [1] and in test [3] was > 111 µM throughout. Besides, the inhibition entry in test [2] is “inactive”.
For `CCOC(=O)c1c2c(n(C)c1C)C(=O)c1ncccc1C2=O`, the inhibition entry in test [2] was “inactive”. Besides, the IC50 in test [3] is > 111 µM.
For `COP(=O)(OC)c1c(C)oc2c1C(=O)c1ncccc1C2=O` the same measures were “inactive” and > 111 µM.
The matching figures for `Cc1oc2c(c1C(=O)Oc1cccc(NC(=O)OC(C)(C)C)c1)C(=O)c1ncccc1C2=O`: “inactive” and 31 µM.
For `C#Cc1cccc(OC(=O)c2c(C)oc3c2C(=O)c2ncccc2C3=O)c1`, the IC50 in test [1] amounted to 13 µM; in test [3] it was 43 µM. The inhibition entry in test [2] is “inactive”.
Turning to `Cc1oc2c(c1C(=O)Oc1cccc(-c3cn(CCC(=O)O)nn3)c1)C(=O)c1ncccc1C2=O` [listing 2 of 3 here], the IC50 in test [1] was 13 µM; in test [3], 22 µM.
`Cc1oc2c(c1C(=O)Oc1ccccc1NC(=O)OC(C)(C)C)C(=O)c1ncccc1C2=O`: the inhibition result in test [2] is “inactive”. Besides, the IC50 in test [3] worked out at 36 µM.
On to `CC(=O)c1c(C)oc2c1C(=O)c1cccnc1C2=O`, for which the inhibition entry in test [2] is “inactive”. In addition, in test [3], the IC50 was > 111 µM.
In the case of `CCNC(=O)c1c(C)oc2c1C(=O)c1cccnc1C2=O`, the inhibition entry in test [2] was “inactive”. For the same compound, in test [3], the IC50 is > 111 µM.
Consider `CCOC(=O)c1n[nH]c2c1C(=O)c1ncccc1C2=O`, for which, in test [2], the inhibition entry was “inactive”. Also, the IC50 in test [3] is > 111 µM.
For `C=CC(=O)Nc1cccc(OC(=O)c2c(C)oc3c2C(=O)c2ncccc2C3=O)c1` the same measures were “inactive” and 71 µM.
For `Cc1cnc2c(c1)C(=O)c1occ(C)c1C2=O` the same measures were “inactive” and > 111 µM.
Consider `Cc1oc2c(c1C(=O)Oc1ccc(NC(=O)OC(C)(C)C)cc1)C(=O)c1ncccc1C2=O`, for which the inhibition result in test [2] was “inactive”. Besides, in test [3], the IC50 came out at 88 µM.
The matching figures for `Cc1oc2c(c1C(=O)Oc1ccc(N)cc1)C(=O)c1ncccc1C2=O`: “inactive” and 19 µM.
For the compound `Cc1oc2c(c1C(=O)Nc1cccc(Cl)c1)C(=O)c1ncccc1C2=O`, in test [2], the inhibition result is “inactive”. Further, in test [3], the IC50 was > 111 µM.
With `Cc1oc2c(c1C(=O)Nc1cccc(Cl)c1)C(=O)c1cccnc1C2=O`, the inhibition entry in test [2] is “inactive”. Besides, in test [3], the IC50 is > 111 µM.
Regarding `Cc1oc2c(c1C(=O)Oc1cccc(-c3cn(CCC(=O)O)nn3)c1)C(=O)c1ncccc1C2=O` [listing 3 of 3 here], the inhibition entry in test [2] is “inactive”.
Turning to `COP(=O)(OC)c1c(C)oc2c1C(=O)c1cccnc1C2=O`, the inhibition result in test [2] is “inactive”. In test [3], the IC50 came out at 99 µM.
For `CCOC(=O)c1c(C)[nH]c2c1C(=O)c1cccnc1C2=O` the same measures were “inactive” and > 111 µM.
With `COc1ccc(NC(=O)c2c(C)oc3c2C(=O)c2ncccc2C3=O)cc1`, the inhibition entry in test [2] is “inactive”. Besides, the IC50 in test [3] is > 111 µM.

The term IC50 denotes the concentration at which inhibition is half-maximal.
